# Test results taken from ChEMBL document CHEMBL3763127, “Design, synthesis and biological evaluation of novel asperphenamate derivatives” (Eur J Med Chem, 2016).
# Activity calls are given as the source filed them. No cut-off for these calls is given here.
# How the values were obtained:
# Bel-7402 [1] = assay: Induction of autophagy in human Bel7402 cells assessed as increase in autophagosome formation at 20 and 40 uM after 72 hrs by AO staining-based fluorescence microscopic analysis; type: functional, cell-based
# Outline: (§1)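 Cells in RPMI 1640/10% FBS were exposed to compound or 0.1% DMSO for 72 h: MCF-7 at 5 and 10 µM, HeLa and BEL-7402 at 20 and 40 µM. They were incubated with […] acridine orange for 15 min, washed with PBS, and acidic vesicles were imaged by inverted fluorescence microscopy.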
# HeLa [2] = assay: Induction of autophagy in human HeLa cells assessed as autophagosome accumulation at 20 uM after 72 hrs by MDC staining-based flow cytometric analysis (reference value: 1.92%); type: functional
# Bel-7402 [3] = assay: Induction of cell cycle arrest in human Bel7402 cells assessed as accumulation at G0/G1 phase at 20 uM after 72 hrs by PI staining-based flow cytometric analysis (reference value: 49.44%); type: functional
# MCF7 [4] = assay: Induction of apoptosis in human MCF7 cells assessed as accumulation at subG1 phase at 10 uM after 72 hrs by PI staining-based flow cytometric analysis (reference value: 2.98%); type: functional
# Bel-7402 [5] = assay: Induction of autophagy in human Bel7402 cells assessed as increase in LC3-2 level at 20 and 40 uM after 48 hrs by Western blot analysis; type: functional, cell-based
# Outline: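 Cells were treated with or without compound for 48 h: MCF-7 at 5 and 10 µM, HeLa and BEL-7402 at 20 and 40 µM. Total protein (10 µg) in SDS sample buffer (pH 6.8) was run on 8–15% SDS-PAGE and transferred to PVDF. LC3-I/LC3-II were probed with HRP secondary antibody and ECL detection. The assay was repeated at least three times.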
# Bel-7402 [6] = assay: Induction of autophagy in human Bel7402 cells assessed as autophagic cell formation at 40 uM after 72 hrs by MDC staining-based flow cytometric analysis (reference value: 3.94%); type: functional
# HeLa [7] = assay: Induction of autophagy in human HeLa cells assessed as increase in autophagosome formation at 20 and 40 uM after 72 hrs by AO staining-based fluorescence microscopic analysis; type: functional, cell-based; outline: as §1
# MCF7 [8] = assay: Induction of cell cycle arrest in human MCF7 cells assessed as accumulation at S phase at 10 uM after 24 hrs by PI staining-based flow cytometric analysis (reference value: 27.09%); type: functional
# HeLa [9] = assay: Induction of apoptosis in human HeLa cells assessed as accumulation at subG1 phase at 20 uM after 48 hrs by PI staining-based flow cytometric analysis (reference value: 2.89%); type: functional
# [10] = Cytotoxicity against human Bel7402 cells after 3 days by MTT assay; type: functional, cell-based; settings: Bel-7402, 72 h
# Outline: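 MCF-7, HeLa and BEL-7402 cells were grown in RPMI 1640 with 10% heat-inactivated FBS, 1 mM glutamine and penicillin/streptomycin at 37 °C under 5% CO2. They were exposed to compound for 3 days, then read by MTT at 570 nm. Viability was taken as treated/control absorbance, and IC50 was derived from it. Values are mean SD of three independent experiments.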
# MCF7 [11] = assay: Induction of cell cycle arrest in human MCF7 cells assessed as accumulation at G2/M phase at 10 uM after 72 hrs by PI staining-based flow cytometric analysis (reference value: 19.85%); type: functional
# MCF7 [12] = assay: Induction of cell cycle arrest in human MCF7 cells assessed as accumulation at G2/M phase at 10 uM after 48 hrs by PI staining-based flow cytometric analysis (reference value: 19.85%); type: functional
# HeLa [13] = assay: Induction of cell cycle arrest in human HeLa cells assessed as accumulation at G2/M phase at 20 uM after 72 hrs by PI staining-based flow cytometric analysis (reference value: 25.44%); type: functional
# Bel-7402 [14] = assay: Induction of autophagy in human Bel7402 cells assessed as autophagic cell formation at 20 uM after 72 hrs by MDC staining-based flow cytometric analysis (reference value: 3.94%); type: functional
# HeLa [15] = assay: Induction of cell cycle arrest in human HeLa cells assessed as accumulation at S phase at 20 uM after 48 hrs by PI staining-based flow cytometric analysis (reference value: 24.17%); type: functional
compound,measurement,setting,value
Cc1ccc(S(=O)(=O)N[C@H](Cc2ccccc2)C(=O)OC[C@H](Cc2ccccc2)NC(=O)c2ccccc2)cc1,Activity,Bel-7402 [1],Active
same,Activity,HeLa [2],26.11%
same,Activity,Bel-7402 [3],45.89%
same,Activity,MCF7 [4],3.76%
same,Activity,Bel-7402 [5],Active
same,Activity,Bel-7402 [6],48.25%
same,Activity,HeLa [7],Active
same,Activity,MCF7 [8],24.98%
same,Activity,HeLa [9],2.12%
same,IC50,[10],12.5 µM
same,Activity,MCF7 [11],20.07%
same,Activity,MCF7 [12],20.05%
same,Activity,HeLa [13],21.52%
same,Activity,Bel-7402 [14],23.66%
same,Activity,HeLa [15],25.4%
